Source: PubChem (Sanford-Burnham Center for Chemical Genomics)
Shown are actives, neighbours in structure and some others; about 3.9% of the full set was active somewhere.
tim10-1 inh: growth inhibitors of tim10-1 mutant yeast | S. cerevisiae tim10-1 ts strain growth, BacTiter-Glo, 24 h | inhibition, % at 20 µM | hit rate 2.2% among 330,000 | AID 463190;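 active means inhibition of at least 40%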;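 further: mutant grown at 25 °C; 0% = DMSO wells with yeast and 100% = wells holding no yeast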
TIM10 inh: TIM10 yeast growth inhibition; S. cerevisiae TIM10 strain growth, BacTiter-Glo luminescence, 24 h; inhibition, % at 10 µM; hit rate 1.4% among 330,000;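 active means inhibition of 40% or more at the single tested concentration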;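 further: wild-type TIM10 isogenic control strain grown at permissive 25 °C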
UPR CHOP act: activators of apoptotic arm of unfolded protein response (CHOP) | CHO-CHOP luciferase reporter, UPR activation, luminescence; percent of tunicamycin response over DMSO baseline | activation, % at 10 µM | hit rate 0.34% among 330,000;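 active means at 10 µM dose, activation of 40% or more, normalized to positive control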;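 further: 100% = tunicamycin at 10 µg/mL and 0% = DMSO alone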
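System: CHO CHOP reporter cells. Amount: 500 cells per well. Buffer or medium: F12 medium, 10% FBS. Compound dosing: one dose, 10 µM in 0.5% DMSO. Incubation: 6 h compound exposure at 37 °C after overnight seeding. Technique: Steady-Glo luciferase luminescence. Benchmarks: tunicamycin and DMSO controls.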
UPR XBP1 act: adaptive UPR (XBP1) activation | hit rate 0.33% among 330,000 | activation, % at 20 µM | CHO-XBP1 luciferase reporter, IRE1-XBP1 UPR activation, luminescence; percent of tunicamycin response, DMSO as zero | AID 463104;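 active means versus positive control, 20 µM dose yields 30% or more activation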;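 further: 100% = tunicamycin at 10 µg/mL and 0% = DMSO only wells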
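Test system: CHO-XBP1 luciferase reporter cells | Buffer or medium: Serum-containing F12 medium, 10% FBS | Schedule: 6 h compound exposure at 37 °C, 5% CO2 | Detection: Steady-Glo luciferase glow luminescence, 10 min after reagent addition | Read-out basis: Activation, % of tunicamycin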
tim23-1 inh: tim23-1 yeast growth inhibition. S. cerevisiae tim23-1 growth, BacTiter-Glo luminescence, 24 h. inhibition, % at 20 µM. hit rate 1.3% among 330,000;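 active means growth inhibition of the mutant yeast at or above 50%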;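 further: temperature-sensitive mutant grown at 25 °C; plate controls were DMSO-treated mutant yeast for no effect and medium wells lacking yeast for full effect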
tim10-1 conf: confirmation of tim10-1 mutant yeast growth inhibitors. S. cerevisiae tim10-1 ts strain growth, BacTiter-Glo, 24 h. hit rate 56% among 7,400. AID 463213. shares compounds with tim10-1 inh. inhibition, % at 20 µM;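 active means inhibition of yeast growth at or above a set limit in either of two repeat tests at 20 µM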;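 further: tim10-1 mutant grown at permissive 25 °C to find synthetic lethal compounds; 0% = DMSO yeast wells and 100% = medium wells without yeast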
TIM10 conf: confirmation of TIM10 yeast growth inhibitors; AID 463215; S. cerevisiae tim10 strain growth, BacTiter-Glo luminescence, 24 h; shares compounds with TIM10 inh; inhibition, % at 10 µM; hit rate 63% among 4,600;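 active means inhibition of yeast growth at or above a set limit in either of two replicates at 10 µM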;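 further: this counterscreen used the strain with wild-type TIM10; 0% = yeast with DMSO and 100% = medium wells lacking yeast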
tim23-1 conf: tim23-1 yeast growth inhibition, confirmed; AID 463218; hit rate 83% among 4,400; S. cerevisiae tim23-1 growth, BacTiter-Glo luminescence, 24 h; shares compounds with tim23-1 inh; inhibition, % at 20 µM;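 active means inhibition above about 39% in either of two replicate wells at 20 µM, limit read from the data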;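 further: temperature-sensitive tim23-1 mutant grown at 25 °C; 0% = DMSO wells with yeast and 100% = medium wells without yeast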
* marks the source's active call; other numbers are inactive results; . = no result shown.

SMILES | tim10-1 inh | TIM10 inh | UPR CHOP act | UPR XBP1 act | tim23-1 inh | tim10-1 conf | tim23-1 conf | others
Cc1nnnn1/C(=C\c1ccccc1)C(=O)OCC(=O)NC1CCCCC1 | 47* | 41* | 4 | -3 | 54* | 35* | 47* | TIM10 conf=50*
C/C(CC(=O)Nc1ccc(Cl)c(C(F)(F)F)c1)=N\NC(=O)c1ccccc1O | 47* | 32 | 1 | 1 | 57* | 39* | 41*
Cc1c(C(=O)OCC(=O)N(C)c2ccccc2)oc2ccccc12 | 49* | 36 | 0 | -3 | 56* | 44* | 60*
COc1cccc(-c2nc(NC(C)C)c3ccccc3n2)c1O | 57* | 27 | 0 | 9 | 55* | 45* | 52*
COc1ccc(C/C(N)=N/OC(=O)c2cccs2)cc1 | 46* | 77* | 0 | -5 | 85* | 63* | 80* | TIM10 conf=74*
S=C(NCc1ccco1)N1CCN(c2nc(-c3ccccc3)cs2)CC1 | 11 | 32 | -1 | -3 | 19 | . | .
O=C(/C=C/c1ccoc1)c1ccccc1O | 15 | 11 | 6 | 2 | 6 | . | .
CCOc1cc(/C=C2\CN(C)C/C(=C\c3ccc(O)c(OCC)c3)C2=O)ccc1O | 58* | 31 | 44* | -4 | 52* | 47* | 62*
COc1ccc2nc(C)cc(N3CCC(C(N)=O)CC3)c2c1 | 11 | -8 | -3 | -1 | -4 | . | .
C=CCOc1ccc(C(=O)/C=C2/C(=O)Nc3ccccc32)cc1 | 84* | 77* | 18 | 5 | 88* | 86* | 77* | TIM10 conf=90*
CC(CCc1ccccc1)NC(=S)NC(=O)c1ccco1 (stereo not drawn) | 8 | 20 | 0 | 2 | 44 | . | .
O=C1Nc2ccccc2C1C(C[N+](=O)[O-])c1ccccc1 (stereo not drawn) | 8 | -19 | 0 | -2 | 2 | . | .
COc1ccc(Br)cc1/C=c1\sc2nc(-c3ccco3)nn2c1=O | 54* | 42* | -1 | -2 | 53* | 44* | 55* | TIM10 conf=38*
O=C(Nc1ccccc1Cl)c1ccc(=O)[nH]n1 | 7 | 7 | -1 | 2 | 13 | . | .
C=C(CC)C(=O)c1ccc(OCC(=O)O)c(Cl)c1Cl | 65* | 54* | 7 | -5 | 68* | 55* | 89* | TIM10 conf=57*
O=C(c1cccs1)c1no[n+]([O-])c1C(=O)c1cccs1 | 72* | -6 | 20 | -6 | 81* | 87* | 97*
O=C(CCN1CCC(c2cccs2)=N1)c1cccs1 | 41* | 63* | 7 | 7 | 63* | 30 | 84* | TIM10 conf=69*
O=C(NCCc1nnc2ccc(N3CCCC3)nn12)c1ccccc1 | 1 | 6 | 0 | -1 | 3 | . | .
O=C(c1ccccc1)C(CCC(CN1CCOCC1)C(=O)c1ccccc1)CN1CCOCC1 (stereo not drawn) | 54* | 60* | 28 | -7 | 53* | 48* | 47* | TIM10 conf=68*
CN1/C(=C\C(=O)Nc2ccc(F)cc2)C(C)(C)c2ccccc21 | 45* | 48* | 6 | 3 | 68* | 49* | 72* | TIM10 conf=-21
N/C(=N\OC(=O)C1CCCCC1)c1ccc(Br)cc1 | 61* | 45* | 5 | 2 | 68* | 55* | 75* | TIM10 conf=66*
COC(=O)c1cc2c(ccc3ccccc32)oc1=O | 28 | 28 | 1 | 0 | 3 | . | .
CN(C(=O)CSc1nnc(-c2ccc(Cl)cc2)n1CC1CCCO1)C1CCS(=O)(=O)C1 (stereo not drawn) | 4 | 12 | 2 | 6 | -1 | . | .
Nc1nc(-c2ccc(F)cc2)cs1 | -2 | 1 | 1 | 0 | 22 | . | .
COc1ccc(-c2cc3ccccc3oc2=O)cc1NC(=O)c1ccc([N+](=O)[O-])o1 | 66* | 62* | 5 | 5 | 70* | 64* | 41* | TIM10 conf=72*
SMILES | tim10-1 inh | TIM10 inh | UPR CHOP act | UPR XBP1 act | tim23-1 inh | tim10-1 conf | tim23-1 conf | others
CC(C)(C)c1ccc(S(=O)(=O)N2CCN(CC(=O)NC(=O)NC3CCCCC3)CC2)cc1 | 25 | 11 | 2 | -5 | 18 | . | .
COC(=O)c1sc(NC(=O)c2cc(-c3ccccc3)nc3ccccc23)c(C#N)c1C | 8 | 3 | 8 | 0 | 18 | . | .
COC(=O)c1ccccc1NC(=O)CCS(=O)(=O)c1ccc(Br)s1 | 44* | 33 | 0 | -2 | 55* | 44* | 47*
Cc1ccc(C(=O)OCC(=O)N(C)c2ccccc2)cc1C | 41* | 33 | -1 | 6 | 53* | 38* | 36
Cc1cc(S(=O)(=O)N2CCCC(N(C)CCc3ccccn3)C2)c(C)cc1Cl (stereo not drawn) | 22 | 9 | 0 | -9 | 23 | . | .
Cc1ccccc1Nc1nc(N)c2ccccc2n1 | 28 | 23 | 0 | -1 | 27 | . | .
CC(=O)Nc1oc(-c2cccc3ccccc23)nc1C#N | 15 | 3 | 1 | 7 | 27 | . | .
O=C(Nc1ccc(Oc2ccc(Cl)cc2)c(Cl)c1)c1cc(I)cc(I)c1O | 54* | 31 | 0 | -3 | 59* | 52* | 60*
COc1cc(NC(=O)c2ccc([N+](=O)[O-])o2)ccc1NC(=O)c1cccs1 | 46* | 32 | 4 | 4 | 59* | 39* | -14
COC(CNC(=O)Cc1c(C)nc2c(-c3ccccc3)c(C)nn2c1C)OC | -1 | 5 | 2 | 0 | 12 | . | .
O=C(COC(=O)c1ccc([N+](=O)[O-])o1)Nc1ncc(Cl)cc1Cl | -136 | -110 | 4 | -2 | 14 | . | .
N#C/C(=C(/O)c1ccc([N+](=O)[O-])o1)c1nc2ccccc2[nH]1 | -2 | -1 | 34 | 2 | -3 | . | .
O=C(Nc1ccccc1C(=O)N/N=C/c1ccco1)c1ccc(F)cc1 | 42* | 31 | 2 | -5 | 60* | 52* | 59*
CC(=O)C(=Cc1cn(-c2ccccc2)nc1-c1ccccc1)C(C)=O | 67* | 57* | 7 | 3 | 82* | 68* | 83* | TIM10 conf=53*
CCOc1ccccc1NC(=O)c1c(NC(=O)CCC(=O)O)sc2c1CCCCC2 | 32 | 22 | -1 | -4 | 28 | . | .
Cc1ccc(C(=O)Oc2cc(N)n(S(=O)(=O)c3ccc(F)cc3)n2)cc1 | 49* | 45* | -1 | -3 | 52* | 34* | 43* | TIM10 conf=49*
Cc1ccc(N2C(=O)CC(Sc3ncn[nH]3)C2=O)cc1C (stereo not drawn) | 47* | 56* | 1 | 0 | 77* | 53* | 49* | TIM10 conf=55*
Cc1ccc(S(=O)(=O)Nc2ccc(Br)cc2/C=N/n2cnnc2)cc1 | 41* | 27 | 0 | 1 | 77* | 35* | 72*
Cc1ccc(S(=O)(=O)NCCC(=O)NCCc2ccc(S(N)(=O)=O)cc2)cc1C | -21 | 5 | 0 | -2 | 1 | . | .
